Tests used:
Cricetinae gen. sp. [1] = experiment: Activity of compound the was expressed as ratio of active hamster tracheal organ cultures(TOC) to the total cultures at 10e-10 M concentration; 4/13; type: functional, Cricetulus griseus, Trachea
How it was run: (§1)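 Tracheal organ cultures came from vitamin A-deficient hamsters. Each culture was scored for reversal of keratinization and reported as active cultures out of total cultures at each retinoid concentration tested (10⁻⁸ to 10⁻¹² M). The protocol followed earlier published methods.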

Cricetinae gen. sp. [2] = experiment: Molarity required to effect reversal of keratinization in 50% of cultures.; type: functional, Cricetulus griseus
Cricetinae gen. sp. [3] = experiment: Activity of compound the was expressed as ratio of active hamster tracheal organ cultures(TOC) to the total cultures at 10e-8 M concentration; 7/7; type: functional, Cricetulus griseus, Trachea; settings: at 0.01 µM
Cricetinae gen. sp. [4] = experiment: Activity of compound the was expressed as ratio of active hamster tracheal organ cultures(TOC) to the total cultures at 10e-9 M concentration; 7/7; type: functional, Cricetulus griseus, Trachea; how it was run: as §1
Mus musculus [5] = species: Mus musculus; experiment: Tested for relative activity in a 20-week anti-papilloma experiment in female CD-1 mice at dose 170 nmol; type: functional
How it was run: (§2)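 Female Charles River CD-1 mice, 8 weeks old, in random groups of 25–30, were shaved 2 days before initiation with 200 nmol DMBA in acetone on the back. From 2 weeks on, 8.5 nmol TPA was applied twice weekly for 20 weeks. Retinoid in 0.2 mL acetone, or acetone alone for controls, was given 1 h before each TPA dose. Papillomas were counted weekly, and mean papillomas per mouse were compared with controls at 20 weeks.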

Mus musculus [6] = species: Mus musculus; experiment: Tested for relative activity in a 20-week anti-papilloma experiment in female CD-1 mice at dose 17 nmol; type: functional; how it was run: as §2
Mus musculus [7] = species: Mus musculus; experiment: Percent decrease in average number of papillomas at dose 170 nmol; type: functional; how it was run: as §2
Mus musculus [8] = species: Mus musculus; experiment: Percent decrease in average number of papillomas at dose 17 nmol; type: functional; how it was run: as §2
[9] = target: T1, Ornithine decarboxylase (Mus musculus) (UniProt P00860); experiment: Inhibition of the induction of ornithine decarboxylase in mouse epidermis by the tumor promoter 12-O-tetradecanoylphorbol-13-acetate (ODC) at dose 1.7 nmol
T1 sequence (whole entry): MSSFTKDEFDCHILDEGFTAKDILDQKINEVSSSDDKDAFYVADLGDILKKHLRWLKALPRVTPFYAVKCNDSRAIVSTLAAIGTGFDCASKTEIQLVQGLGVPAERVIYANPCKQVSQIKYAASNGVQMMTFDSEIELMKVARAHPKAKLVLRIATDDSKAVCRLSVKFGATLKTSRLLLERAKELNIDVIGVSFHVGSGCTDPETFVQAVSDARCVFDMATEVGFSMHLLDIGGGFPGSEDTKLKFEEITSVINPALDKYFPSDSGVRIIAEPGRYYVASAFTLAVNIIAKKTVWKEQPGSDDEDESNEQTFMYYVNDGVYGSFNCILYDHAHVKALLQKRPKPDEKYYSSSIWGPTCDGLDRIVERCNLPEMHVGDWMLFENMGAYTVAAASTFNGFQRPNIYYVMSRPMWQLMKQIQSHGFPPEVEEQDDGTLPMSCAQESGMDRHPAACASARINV

[10] = target: T1, Ornithine decarboxylase (Mus musculus); experiment: Inhibition of the induction of ornithine decarboxylase in mouse epidermis by the tumor promoter 12-O-tetradecanoylphorbol-13-acetate (ODC) at dose 17 nmol
[11] = Mortality range in days at dose 200 umol/kg day; type: functional, Mus musculus
How it was run: (§3)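 Adult female Swiss mice (20–25 g) had chow and water ad libitum. The retinoid was homogenized as a suspension in aqueous 8% Cremophor EL plus 10% propylene glycol. It was given ip as 10 weekday injections over 14 days. Controls received vehicle alone. Survivors were weighed on days 1, 5, 10 and 15, and dates of death were recorded. Survival was scored at days 8 and 15.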

[12] = Mortality range in days at dose 300 umol/kg day; 12-15; type: functional, Mus musculus; how it was run: as §3
[13] = Mortality range in days at dose 600 umol/kg day; 7-10; type: functional, Mus musculus; how it was run: as §3
[14] = Percent survivors at dose 100 umol/kg day; type: functional, Mus musculus; how it was run: as §3
[15] = Percent survivors at dose 200 umol/kg day; type: functional, Mus musculus; how it was run: as §3
[16] = Percent survivors at dose 300 umol/kg day; type: functional, Mus musculus; how it was run: as §3
[17] = Percent survivors at dose 30 umol/kg day; type: functional, Mus musculus; how it was run: as §3
[18] = Percent survivors at dose 600 umol/kg day; type: functional, Mus musculus; how it was run: as §3
Cricetinae gen. sp. [19] = experiment: Activity of compound the was expressed as ratio of active hamster tracheal organ cultures(TOC) to the total cultures at 10e-12 M concentration; 4/15; type: functional, Cricetulus griseus, Trachea
Cricetinae gen. sp. [20] = experiment: Activity of compound the was expressed as ratio of active hamster tracheal organ cultures(TOC) to the total cultures at 10e-10 M concentration; 21/22; type: functional, Cricetulus griseus, Trachea
Cricetinae gen. sp. [21] = experiment: Activity of compound the was expressed as ratio of active hamster tracheal organ cultures(TOC) to the total cultures at 10e-11 M concentration; 17/22; type: functional, Cricetulus griseus, Trachea
Cricetinae gen. sp. [22] = experiment: Activity of compound the was expressed as ratio of active hamster tracheal organ cultures(TOC) to the total cultures at 10e-10 M concentration; 1/7; type: functional, Cricetulus griseus, Trachea; how it was run: as §1
Cricetinae gen. sp. [23] = experiment: Activity of compound the was expressed as ratio of active hamster tracheal organ cultures(TOC) to the total cultures at 10e-9 M concentration; 1/7; type: functional, Cricetulus griseus, Trachea; how it was run: as §1
Cricetinae gen. sp. [24] = experiment: Activity of compound the was expressed as ratio of active hamster tracheal organ cultures(TOC) to the total cultures at 10e-8 M concentration; 2/7; type: functional, Cricetulus griseus, Trachea; how it was run: as §1
[25] = target: T1, Ornithine decarboxylase (Mus musculus); experiment: Inhibition of the induction of ornithine decarboxylase in mouse epidermis by the tumor promoter 12-O-tetradecanoylphorbol-13-acetate (ODC) at dose 17 nmol; Inhibition not significant
[26] = target: T1, Ornithine decarboxylase (Mus musculus); experiment: Inhibition of the induction of ornithine decarboxylase in mouse epidermis by the tumor promoter 12-O-tetradecanoylphorbol-13-acetate (ODC) at dose 1.7 nmol; Inhibition not significant
Cricetinae gen. sp. [27] = experiment: Activity of compound the was expressed as ratio of active hamster tracheal organ cultures(TOC) to the total cultures at 10e-10 M concentration; 18/19; type: functional, Cricetulus griseus, Trachea; how it was run: as §1
Cricetinae gen. sp. [28] = experiment: Activity of compound the was expressed as ratio of active hamster tracheal organ cultures(TOC) to the total cultures at 10e-11 M concentration; 10/20; type: functional, Cricetulus griseus, Trachea; how it was run: as §1
Cricetinae gen. sp. [29] = experiment: Activity of compound the was expressed as ratio of active hamster tracheal organ cultures(TOC) to the total cultures at 10e-12 M concentration; 3/19; type: functional, Cricetulus griseus, Trachea; how it was run: as §1
Mus musculus [30] = species: Mus musculus; experiment: Tested for relative activity in a 20-week anti-papilloma experiment in female CD-1 mice at dose 1.7 nmol; type: functional; how it was run: as §2
Mus musculus [31] = species: Mus musculus; experiment: Percent decrease in average number of papillomas at dose 170 nmol *-p<0.001; type: functional; how it was run: as §2
Mus musculus [32] = species: Mus musculus; experiment: Percent decrease in average number of papillomas at dose 17 nmol *-p<0.001; type: functional; how it was run: as §2
[33] = Mortality range in days at dose 200 umol/kg day; 14-15; type: functional, Mus musculus; how it was run: as §3
[34] = Mortality range in days at dose 300 umol/kg day; 10-14; type: functional, Mus musculus; how it was run: as §3
[35] = Mortality range in days at dose 600 umol/kg day; 7-13; type: functional, Mus musculus; how it was run: as §3
[36] = Percent survivors at dose 33 umol/kg day; type: functional, Mus musculus; how it was run: as §3
[37] = Percent survivors at dose 67 umol/kg day; type: functional, Mus musculus; how it was run: as §3
Mus musculus [38] = species: Mus musculus; experiment: Percent decrease in average number of papillomas at dose 1.7 nmol *-p<0.01; type: functional; how it was run: as §2
Mus musculus [39] = species: Mus musculus; experiment: Tested for percentage of mice with papillomas in a 20-week anti-papilloma experiment in female CD-1 mice at dose 170 nmol
Cricetinae gen. sp. [40] = experiment: Activity of compound the was expressed as ratio of active hamster tracheal organ cultures(TOC) to the total cultures at 10e-8 M concentration; type: functional, Cricetulus griseus, Trachea; how it was run: as §1
Cricetinae gen. sp. [41] = experiment: Activity of compound the was expressed as ratio of active hamster tracheal organ cultures(TOC) to the total cultures at 10e-10 M concentration; type: functional, Cricetulus griseus, Trachea; how it was run: as §1
Cricetinae gen. sp. [42] = experiment: Activity of compound the was expressed as ratio of active hamster tracheal organ cultures(TOC) to the total cultures at 10e-9 M concentration; type: functional, Cricetulus griseus, Trachea; how it was run: as §1
Cricetinae gen. sp. [43] = experiment: Activity of compound the was expressed as ratio of active hamster tracheal organ cultures(TOC) to the total cultures at 10e-10 M concentration; 3/7; type: functional, Cricetulus griseus, Trachea; how it was run: as §1
Cricetinae gen. sp. [44] = experiment: Activity of compound the was expressed as ratio of active hamster tracheal organ cultures(TOC) to the total cultures at 10e-9 M concentration; 4/7; type: functional, Cricetulus griseus, Trachea; how it was run: as §1
Cricetinae gen. sp. [45] = experiment: Activity of compound the was expressed as ratio of active hamster tracheal organ cultures(TOC) to the total cultures at 10e-8 M concentration; 6/7; type: functional, Cricetulus griseus, Trachea; how it was run: as §1

C/C(=C\c1ccc(C(=O)O)cc1)c1ccc2c(c1)C(C)(C)CCO2 gave an Activity (Cricetinae gen. sp. [1]) of 4%, an ED50 (Cricetinae gen. sp. [2]) of 2e-10 and an Activity (Cricetinae gen. sp. [3]) of 7%. The Activity (Cricetinae gen. sp. [4]) was 100%, the Activity (Mus musculus [5]) was 38% and the Activity (Mus musculus [6]) was 53%. The Decrease (Mus musculus [7]) was 94%, the Decrease (Mus musculus [8]) was 75% and the inhibition [9] was 42%. It also gave an inhibition [10] of 81%, a Mortality range [11] of 14 days and a Mortality range [12] of 15 days. The Mortality range [13] was 10 days, the “Survivors at day 8” value [14] was 100% and the “Survivors at day 15” value [14] was 100%. The “Survivors at day 8” value [15] was 100%, the “Survivors at day 15” value [15] was 90% and the “Survivors at day 8” value [16] was 100%. The “Survivors at day 15” value [16] was 50%, the “Survivors at day 8” value [17] was 100% and the “Survivors at day 8” value [18] was 70%. For the same compound, the “Survivors at day 15” value [18] was 0%.
In the case of CC1(C)CCC(C)(C)c2cc(-c3ccc4cc(C(=O)O)ccc4c3)ccc21, the Activity (Cricetinae gen. sp. [19]) is reported as 4%, the Activity (Cricetinae gen. sp. [20]) is reported as 21% and the ED50 (Cricetinae gen. sp. [2]) is reported as 3e-12. For the same compound, the Activity (Cricetinae gen. sp. [21]) was 17%.
For CC1=C(c2ccc(/C=C/C(C)=C/C(=O)O)c(C)c2)C(C)(C)CCC1, the Activity (Cricetinae gen. sp. [22]) was 1%, the ED50 (Cricetinae gen. sp. [2]) was >1e-08 and the Activity (Cricetinae gen. sp. [23]) was 1%. The Activity (Cricetinae gen. sp. [24]) was 2%, the inhibition [25] was 23% and the inhibition [26] was 9%.
CC1=C(/C=C/C(C)=C/C=C/C(C)=C/C(=O)O)C(C)(C)CCC1 [TRETINOIN] showed an Activity (Cricetinae gen. sp. [27]) of 18%, an Activity (Cricetinae gen. sp. [28]) of 10% and an ED50 (Cricetinae gen. sp. [2]) of 1e-11. The Activity (Cricetinae gen. sp. [29]) was 3%, the Activity (Mus musculus [30]) was 69% and the Activity (Mus musculus [6]) was 47%. It also gave a Decrease (Mus musculus [31]) of 89.6%, a Decrease (Mus musculus [32]) of 74.1% and a Mortality range [33] of 15 days. For the same compound, the Mortality range [34] was 14 days, the Mortality range [35] was 13 days and the “Survivors at day 8” value [14] was 100%. The “Survivors at day 15” value [14] was 100%, the “Survivors at day 8” value [15] was 100% and the “Survivors at day 15” value [15] was 63%. For the same compound, the “Survivors at day 8” value [16] was 100%, the “Survivors at day 15” value [16] was 0% and the “Survivors at day 8” value [36] was 100%. For the same compound, the “Survivors at day 15” value [36] was 100%, the “Survivors at day 8” value [18] was 95% and the “Survivors at day 15” value [18] was 0%. For the same compound, the “Survivors at day 8” value [37] was 100%, the “Survivors at day 15” value [37] was 100% and the Decrease (Mus musculus [38]) was 56.2%. The “mice with papillomas %” value (Mus musculus [39]) was 40%.
Compound CC1=C(c2ccc(-c3ccc(C(=O)O)cc3)cc2)C(C)(C)CCC1 has an Activity (Cricetinae gen. sp. [40]) of 7%, an Activity (Cricetinae gen. sp. [41]) of 2% and an ED50 (Cricetinae gen. sp. [2]) of 3e-09. For the same compound, the Activity (Cricetinae gen. sp. [42]) was 2%, the inhibition [9] was 34% and the inhibition [10] was 55%.
With CC1=C(/C=C/C(C)=C/C=C/c2ccc(C(=O)O)cc2)C(C)(C)CCC1 [PELRETIN] the Activity (Cricetinae gen. sp. [43]) was 3%, the Activity (Cricetinae gen. sp. [44]) was 57% and the ED50 (Cricetinae gen. sp. [2]) was 4e-10. It also gave an Activity (Cricetinae gen. sp. [45]) of 6%, an inhibition [9] of 33% and an inhibition [10] of 56%.

From ChEMBL document CHEMBL1122522, “Conformationally restricted retinoids” (1984)
